Assay results from different studies.
Compare with care: the assays were run in different laboratories. Values after ≈ are worked out from the molar mass of the structure shown.

Structure (SMILES) | organism | assay | test system | conditions | measurement | result
C=CC(=O)ON=C1C=CC(=C(C#N)c2ccccc2)C=C1 | Pichia kudriavzevii | microbial growth, broth dilution | ATCC14243 | 48 h | MIC | 16 µg/mL (≈ 57.9 µM)
OC(Cn1cncn1)(Cn1cncn1)c1ccc(F)cc1F | Pichia kudriavzevii | microbial growth, broth dilution | – | – | MIC80 | 16 µg/mL (≈ 52.2 µM)
C#CCOC(=O)ON=C1C=CC(=C(C#N)c2ccccc2)C=C1 | Pichia kudriavzevii | microbial killing, broth dilution | ATCC14243 | 48 h | MFC | 32 µg/mL (≈ 105 µM)
CC1=C(Cn2ccnc2[N+](=O)[O-])C(=O)c2ccccc2C1=O | Schistosoma mansoni | parasite growth | – | 72 h, larva | IC50 | 1030 nM
CC(=O)ON=C1C=CC(=C(C#N)c2ccccc2)C=C1 | Pichia kudriavzevii | microbial killing, broth dilution | ATCC14243 | 48 h | MFC | 16 µg/mL (≈ 60.5 µM)
O=C(Nc1ccc(F)cc1F)c1ccc(COC(Cn2ccnc2)c2ccc(Cl)cc2Cl)cc1 (stereo not drawn) | Pichia kudriavzevii | microbial growth, broth dilution | – | – | MIC80 | 0.03 µg/mL (≈ 0.0597 µM)
CC1=C(Cn2ccnn2)C(=O)c2ccccc2C1=O | Schistosoma mansoni | parasite growth | – | 72 h, larva | IC50 | 1050 nM
CC(=O)N1CCN(c2ccc(OCC3COC(Cn4ccnc4)(c4ccc(Cl)cc4Cl)O3)cc2)CC1 (stereo not drawn) | Pichia kudriavzevii | microbial growth, broth dilution | ATCC14243 | 48 h | MIC | 8 µg/mL (≈ 15.1 µM)
COc1ccc(NC(=O)c2ccc(COC(Cn3ccnc3)c3ccc(Cl)cc3Cl)cc2)cc1 (stereo not drawn) | Pichia kudriavzevii | microbial growth, broth dilution | – | – | MIC80 | 0.125 µg/mL (≈ 0.252 µM)
CC(C)c1ccc(/C=C2\N=C(SCC(=O)O)N(c3ccccc3)C2=O)cc1 | Fusarium solani | microbial growth, broth dilution | – | – | MIC | 12 µg/mL (≈ 31.5 µM)
CC1=C(Cn2cnc([N+](=O)[O-])n2)C(=O)c2ccccc2C1=O | Schistosoma mansoni | parasite growth | – | 72 h, larva | IC50 | 860 nM
O=C(Nc1cccc(Br)c1)c1ccc(COC(Cn2ccnc2)c2ccc(Cl)cc2Cl)cc1 (stereo not drawn) | Pichia kudriavzevii | microbial growth, broth dilution | – | – | MIC80 | 0.06 µg/mL (≈ 0.11 µM)
CC1=C(Cn2cc(C(C)(C)O)nn2)C(=O)c2ccccc2C1=O | Schistosoma mansoni | parasite growth | – | 72 h, larva | IC50 | 1050 nM
C#CCON=C1C=CC(=C(C#N)c2ccccc2)C=C1 | Pichia kudriavzevii | microbial growth, broth dilution | ATCC14243 | 48 h | MIC | 32 µg/mL (≈ 123 µM)
CC1=C(Cc2cn(CCO)nn2)C(=O)c2ccccc2C1=O | Schistosoma mansoni | parasite growth | – | 72 h, larva | IC50 | 1440 nM
CCn1c(=O)c(-c2cc[nH]n2)cc2c(C)nc(N)nc21 | Enterovirus A | viral replication, inhibitor, qPCR | RD, EV71 | – | IC50 | 158 nM
CC1=C(Cn2cc(CN3CCNCC3)nn2)C(=O)c2ccccc2C1=O | Schistosoma mansoni | parasite growth | – | 72 h, larva | IC50 | 930 nM
O=C(Nc1ccc(Cl)cc1)c1ccc(COC(Cn2ccnc2)c2ccc(Cl)cc2Cl)cc1 (stereo not drawn) | Pichia kudriavzevii | microbial growth, broth dilution | – | – | MIC80 | 0.125 µg/mL (≈ 0.25 µM)
Cc1nnc(-c2ccc3ccn(CC(=O)Nc4ccccc4Cl)c3c2)o1 | Plasmodium knowlesi | parasite growth, SYBR Green | – | 30 h, blood stage | EC50 | 431 nM
N#CC(=C1C=CC(=NOC(=O)OCc2ccccc2)C=C1)c1ccccc1 | Pichia kudriavzevii | microbial killing, broth dilution | ATCC14243 | 48 h | MFC | 256 µg/mL (≈ 718 µM)
O=C(Nc1ccc2ccccc2c1)c1ccc(COC(Cn2ccnc2)c2ccc(Cl)cc2Cl)cc1 (stereo not drawn) | Pichia kudriavzevii | microbial growth, broth dilution | – | – | MIC80 | 32 µg/mL (≈ 62 µM)
CC1=C(Cc2cn(CCN3CCNCC3)nn2)C(=O)c2ccccc2C1=O | Schistosoma mansoni | parasite growth | – | 72 h, larva | IC50 | 1670 nM
O=C(Nc1cccc(F)c1)c1ccc(COC(Cn2ccnc2)c2ccc(Cl)cc2Cl)cc1 (stereo not drawn) | Pichia kudriavzevii | microbial growth, broth dilution | – | – | MIC80 | 0.25 µg/mL (≈ 0.516 µM)
OC(Cn1cncn1)(Cn1cncn1)c1ccc(F)cc1F | Pichia kudriavzevii | microbial growth, broth dilution | ATCC6258 | 48 h | MIC | 0.7 µg/mL (≈ 2.29 µM)
